Tested on: HEK-293T
Assay: Multiplex assay against HEK293T;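 on Population Tubulin-Different-Phenotype (%): share of the cells with healthy nuclei that show this phenotype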
Assay type: toxicity, cell-based
Settings: human
How it was run: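 With compound added, live cells were imaged on a CQ1 microscope at 37°C and 5% CO2; staining with Hoechst33342, BioTracker Green Microtubule Cytoskeleton Dye, MitoTracker Red and Annexin V Alexa Fluor 680 had been done at seeding. The CellPathfinder machine-learning gating scheme split cells into Hoechst high-intensity objects or normal cells, normal cells into healthy, pyknosed or fragmented nuclei, and pyknosed cells into mitotic or apoptotic. The tubulin, mitochondrial-mass and membrane-permeability phenotypes are per cents of healthy-nucleus cells.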

[1] = 12 h, 1 µM, compound concentration 1 uM, replicate 1
[2] = 12 h, 1 µM, compound concentration 1 uM, replicate 2
[3] = 12 h, 10 µM, compound concentration 10 uM, replicate 1
[4] = 12 h, 10 µM, compound concentration 10 uM, replicate 2
[5] = 24 h, 1 µM, compound concentration 1 uM, replicate 1
[6] = 24 h, 1 µM, compound concentration 1 uM, replicate 2
[7] = 24 h, 10 µM, compound concentration 10 uM, replicate 1
[8] = 24 h, 10 µM, compound concentration 10 uM, replicate 2
[9] = 48 h, 1 µM, compound concentration 1 uM, replicate 1
[10] = 48 h, 1 µM, compound concentration 1 uM, replicate 2
[11] = 48 h, 10 µM, compound concentration 10 uM, replicate 1
[12] = 48 h, 10 µM, compound concentration 10 uM, replicate 2

CN(C)C(=O)C(CCN1CCC(O)(c2ccc(Cl)cc2)CC1)(c1ccccc1)c1ccccc1.Cl [LOPERAMIDE HYDROCHLORIDE]
Population Apoptotic (%) [1]: 70%
Population Fragmented Nuclei (%) [1]: 10%
Population Healthy Nuclei (%) [1]: 37%
Population Hoechst High Intensity Objects (%) [1]: 16%
Population Membrane Permeable-Phenotype (%) [1]: 2%
Population Mitochondria Different-Phenotype (%) [1]: 92%
Population Mitotic Cells (%) [1]: 29%
Population Normal (%) [1]: 83%
Population Pyknosed Nuclei (%) [1]: 51%
Population Tubulin-Different-Phenotype (%) [1]: 83%
Total Cell Count [1]: 254
Population Apoptotic (%) [2]: 56%
Population Fragmented Nuclei (%) [2]: 4%
Population Healthy Nuclei (%) [2]: 30%
Population Hoechst High Intensity Objects (%) [2]: 0%
Population Membrane Permeable-Phenotype (%) [2]: 6%
Population Mitochondria Different-Phenotype (%) [2]: 95%
Population Mitotic Cells (%) [2]: 43%
Population Normal (%) [2]: 99%
Population Pyknosed Nuclei (%) [2]: 65%
Population Tubulin-Different-Phenotype (%) [2]: 85%
Total Cell Count [2]: 208
Population Apoptotic (%) [3]: 91%
Population Fragmented Nuclei (%) [3]: 10%
Population Healthy Nuclei (%) [3]: 7%
Population Hoechst High Intensity Objects (%) [3]: 20%
Population Membrane Permeable-Phenotype (%) [3]: 0%
Population Mitochondria Different-Phenotype (%) [3]: 100%
Population Mitotic Cells (%) [3]: 8%
Population Normal (%) [3]: 79%
Population Pyknosed Nuclei (%) [3]: 82%
Population Tubulin-Different-Phenotype (%) [3]: 86%
Total Cell Count [3]: 258
Population Apoptotic (%) [4]: 98%
Population Fragmented Nuclei (%) [4]: 6%
Population Hoechst High Intensity Objects (%) [4]: 15%
Population Mitotic Cells (%) [4]: 1%
Population Normal (%) [4]: 84%
Population Pyknosed Nuclei (%) [4]: 86%
Population Tubulin-Different-Phenotype (%) [4]: 70%
Total Cell Count [4]: 158
Population Apoptotic (%) [5]: 73%
Population Fragmented Nuclei (%) [5]: 11%
Population Healthy Nuclei (%) [5]: 35%
Population Hoechst High Intensity Objects (%) [5]: 16%
Population Membrane Permeable-Phenotype (%) [5]: 1%
Population Mitochondria Different-Phenotype (%) [5]: 90%
Population Mitotic Cells (%) [5]: 26%
Population Normal (%) [5]: 83%
Population Pyknosed Nuclei (%) [5]: 53%
Population Tubulin-Different-Phenotype (%) [5]: 80%
Total Cell Count [5]: 259
Population Apoptotic (%) [6]: 65%
Population Fragmented Nuclei (%) [6]: 3%
Population Healthy Nuclei (%) [6]: 48%
Population Hoechst High Intensity Objects (%) [6]: 0%
Population Membrane Permeable-Phenotype (%) [6]: 3%
Population Mitochondria Different-Phenotype (%) [6]: 94%
Population Mitotic Cells (%) [6]: 34%
Population Normal (%) [6]: 99%
Population Pyknosed Nuclei (%) [6]: 47%
Population Tubulin-Different-Phenotype (%) [6]: 89%
Total Cell Count [6]: 242
Population Apoptotic (%) [7]: 88%
Population Fragmented Nuclei (%) [7]: 16%
Population Healthy Nuclei (%) [7]: 8%
Population Hoechst High Intensity Objects (%) [7]: 23%
Population Membrane Permeable-Phenotype (%) [7]: 0%
Population Mitochondria Different-Phenotype (%) [7]: 100%
Population Mitotic Cells (%) [7]: 11%
Population Normal (%) [7]: 76%
Population Pyknosed Nuclei (%) [7]: 75%
Population Tubulin-Different-Phenotype (%) [7]: 73%
Total Cell Count [7]: 297
Population Apoptotic (%) [8]: 96%
Population Fragmented Nuclei (%) [8]: 7%
Population Hoechst High Intensity Objects (%) [8]: 12%
Population Mitochondria Different-Phenotype (%) [8]: 91%
Population Mitotic Cells (%) [8]: 3%
Population Normal (%) [8]: 87%
Population Pyknosed Nuclei (%) [8]: 84%
Population Tubulin-Different-Phenotype (%) [8]: 75%
Total Cell Count [8]: 162
Population Apoptotic (%) [9]: 75%
Population Fragmented Nuclei (%) [9]: 16%
Population Healthy Nuclei (%) [9]: 45%
Population Hoechst High Intensity Objects (%) [9]: 16%
Population Membrane Permeable-Phenotype (%) [9]: 0%
Population Mitochondria Different-Phenotype (%) [9]: 86%
Population Mitotic Cells (%) [9]: 24%
Population Normal (%) [9]: 83%
Population Pyknosed Nuclei (%) [9]: 37%
Population Tubulin-Different-Phenotype (%) [9]: 80%
Total Cell Count [9]: 322
Population Apoptotic (%) [10]: 71%
Population Fragmented Nuclei (%) [10]: 6%
Population Healthy Nuclei (%) [10]: 69%
Population Hoechst High Intensity Objects (%) [10]: 3%
Population Membrane Permeable-Phenotype (%) [10]: 1%
Population Mitochondria Different-Phenotype (%) [10]: 83%
Population Mitotic Cells (%) [10]: 28%
Population Normal (%) [10]: 96%
Population Pyknosed Nuclei (%) [10]: 23%
Population Tubulin-Different-Phenotype (%) [10]: 89%
Total Cell Count [10]: 305
Population Apoptotic (%) [11]: 85%
Population Fragmented Nuclei (%) [11]: 25%
Population Healthy Nuclei (%) [11]: 0%
Population Hoechst High Intensity Objects (%) [11]: 24%
Population Membrane Permeable-Phenotype (%) [11]: 0%
Population Mitochondria Different-Phenotype (%) [11]: 100%
Population Mitotic Cells (%) [11]: 14%
Population Normal (%) [11]: 75%
Population Pyknosed Nuclei (%) [11]: 73%
Population Tubulin-Different-Phenotype (%) [11]: 0%
Total Cell Count [11]: 315
Population Apoptotic (%) [12]: 98%
Population Fragmented Nuclei (%) [12]: 9%
Population Healthy Nuclei (%) [12]: 7%
Population Hoechst High Intensity Objects (%) [12]: 19%
Population Mitochondria Different-Phenotype (%) [12]: 90%
Population Mitotic Cells (%) [12]: 1%
Population Normal (%) [12]: 80%
Population Pyknosed Nuclei (%) [12]: 82%
Population Tubulin-Different-Phenotype (%) [12]: 72%
Total Cell Count [12]: 181

O=C1N/C(=N/c2ccccc2F)S/C1=C\c1ccc(C(=O)O)cc1
Population Apoptotic (%) [1]: 31%
Population Fragmented Nuclei (%) [1]: 14%
Population Healthy Nuclei (%) [1]: 38%
Population Hoechst High Intensity Objects (%) [1]: 14%
Population Membrane Permeable-Phenotype (%) [1]: 0%
Population Mitochondria Different-Phenotype (%) [1]: 70%
Population Mitotic Cells (%) [1]: 68%
Population Normal (%) [1]: 85%
Population Pyknosed Nuclei (%) [1]: 46%
Population Tubulin-Different-Phenotype (%) [1]: 21%
Total Cell Count [1]: 182
Population Apoptotic (%) [2]: 8%
Population Fragmented Nuclei (%) [2]: 6%
Population Healthy Nuclei (%) [2]: 42%
Population Hoechst High Intensity Objects (%) [2]: 4%
Population Membrane Permeable-Phenotype (%) [2]: 6%
Population Mitochondria Different-Phenotype (%) [2]: 6%
Population Mitotic Cells (%) [2]: 91%
Population Normal (%) [2]: 95%
Population Pyknosed Nuclei (%) [2]: 50%
Population Tubulin-Different-Phenotype (%) [2]: 6%
Total Cell Count [2]: 145
Population Apoptotic (%) [3]: 36%
Population Fragmented Nuclei (%) [3]: 10%
Population Healthy Nuclei (%) [3]: 38%
Population Hoechst High Intensity Objects (%) [3]: 14%
Population Membrane Permeable-Phenotype (%) [3]: 4%
Population Mitochondria Different-Phenotype (%) [3]: 63%
Population Mitotic Cells (%) [3]: 63%
Population Normal (%) [3]: 85%
Population Pyknosed Nuclei (%) [3]: 50%
Population Tubulin-Different-Phenotype (%) [3]: 33%
Total Cell Count [3]: 203
Population Apoptotic (%) [4]: 10%
Population Fragmented Nuclei (%) [4]: 4%
Population Healthy Nuclei (%) [4]: 51%
Population Hoechst High Intensity Objects (%) [4]: 3%
Population Membrane Permeable-Phenotype (%) [4]: 5%
Population Mitochondria Different-Phenotype (%) [4]: 18%
Population Mitotic Cells (%) [4]: 89%
Population Normal (%) [4]: 96%
Population Pyknosed Nuclei (%) [4]: 43%
Population Tubulin-Different-Phenotype (%) [4]: 16%
Total Cell Count [4]: 212
Population Apoptotic (%) [5]: 43%
Population Fragmented Nuclei (%) [5]: 16%
Population Healthy Nuclei (%) [5]: 38%
Population Hoechst High Intensity Objects (%) [5]: 12%
Population Membrane Permeable-Phenotype (%) [5]: 3%
Population Mitochondria Different-Phenotype (%) [5]: 46%
Population Mitotic Cells (%) [5]: 56%
Population Normal (%) [5]: 87%
Population Pyknosed Nuclei (%) [5]: 45%
Population Tubulin-Different-Phenotype (%) [5]: 24%
Total Cell Count [5]: 185
Population Apoptotic (%) [6]: 8%
Population Fragmented Nuclei (%) [6]: 6%
Population Healthy Nuclei (%) [6]: 56%
Population Hoechst High Intensity Objects (%) [6]: 5%
Population Membrane Permeable-Phenotype (%) [6]: 12%
Population Mitochondria Different-Phenotype (%) [6]: 13%
Population Mitotic Cells (%) [6]: 91%
Population Normal (%) [6]: 94%
Population Pyknosed Nuclei (%) [6]: 36%
Population Tubulin-Different-Phenotype (%) [6]: 21%
Total Cell Count [6]: 168
Population Apoptotic (%) [7]: 51%
Population Fragmented Nuclei (%) [7]: 13%
Population Healthy Nuclei (%) [7]: 46%
Population Hoechst High Intensity Objects (%) [7]: 16%
Population Membrane Permeable-Phenotype (%) [7]: 5%
Population Mitochondria Different-Phenotype (%) [7]: 48%
Population Mitotic Cells (%) [7]: 48%
Population Normal (%) [7]: 83%
Population Pyknosed Nuclei (%) [7]: 39%
Population Tubulin-Different-Phenotype (%) [7]: 26%
Total Cell Count [7]: 236
Population Apoptotic (%) [8]: 13%
Population Fragmented Nuclei (%) [8]: 5%
Population Healthy Nuclei (%) [8]: 69%
Population Hoechst High Intensity Objects (%) [8]: 4%
Population Membrane Permeable-Phenotype (%) [8]: 8%
Population Mitochondria Different-Phenotype (%) [8]: 17%
Population Mitotic Cells (%) [8]: 86%
Population Normal (%) [8]: 96%
Population Pyknosed Nuclei (%) [8]: 25%
Population Tubulin-Different-Phenotype (%) [8]: 24%
Total Cell Count [8]: 275
Population Apoptotic (%) [9]: 44%
Population Fragmented Nuclei (%) [9]: 20%
Population Healthy Nuclei (%) [9]: 43%
Population Hoechst High Intensity Objects (%) [9]: 16%
Population Membrane Permeable-Phenotype (%) [9]: 2%
Population Mitochondria Different-Phenotype (%) [9]: 27%
Population Mitotic Cells (%) [9]: 55%
Population Normal (%) [9]: 83%
Population Pyknosed Nuclei (%) [9]: 36%
Population Tubulin-Different-Phenotype (%) [9]: 26%
Total Cell Count [9]: 254
Population Apoptotic (%) [10]: 14%
Population Fragmented Nuclei (%) [10]: 6%
Population Healthy Nuclei (%) [10]: 80%
Population Hoechst High Intensity Objects (%) [10]: 5%
Population Membrane Permeable-Phenotype (%) [10]: 11%
Population Mitochondria Different-Phenotype (%) [10]: 6%
Population Mitotic Cells (%) [10]: 85%
Population Normal (%) [10]: 94%
Population Pyknosed Nuclei (%) [10]: 12%
Population Tubulin-Different-Phenotype (%) [10]: 24%
Total Cell Count [10]: 299
Population Apoptotic (%) [11]: 29%
Population Fragmented Nuclei (%) [11]: 18%
Population Healthy Nuclei (%) [11]: 45%
Population Hoechst High Intensity Objects (%) [11]: 11%
Population Membrane Permeable-Phenotype (%) [11]: 2%
Population Mitochondria Different-Phenotype (%) [11]: 19%
Population Mitotic Cells (%) [11]: 70%
Population Normal (%) [11]: 88%
Population Pyknosed Nuclei (%) [11]: 35%
Population Tubulin-Different-Phenotype (%) [11]: 21%
Total Cell Count [11]: 279
Population Apoptotic (%) [12]: 6%
Population Fragmented Nuclei (%) [12]: 6%
Population Healthy Nuclei (%) [12]: 83%
Population Hoechst High Intensity Objects (%) [12]: 2%
Population Membrane Permeable-Phenotype (%) [12]: 3%
Population Mitochondria Different-Phenotype (%) [12]: 5%
Population Mitotic Cells (%) [12]: 94%
Population Normal (%) [12]: 97%
Population Pyknosed Nuclei (%) [12]: 9%
Population Tubulin-Different-Phenotype (%) [12]: 14%
Total Cell Count [12]: 534
